IC50, Imax and inhibition data for 18 compounds are collected here from ChEMBL document CHEMBL1641376, “Novel bis-, tris-, and tetrakis-tertiary amino analogs as antagonists at neuronal nicotinic receptors that mediate nicotine-evoked dopamine release” (Bioorg Med Chem Lett, 2011).

SMILES strings stand for the structures.

Common to all, as to format: functional, tissue-based
For test [1], the target named is Neuronal acetylcholine receptor subunit alpha-6 (Rattus norvegicus, UniProt P43143). The test can be described thus: Antagonist activity at alpha6 nAChR in rat striatum assessed as inhibition of nicotine-induced [3H]dopamine release. Put shortly: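 Superfused rat striatal slices preloaded with [3H]DA; release evoked by 10 μM nicotine. Screening used 100 nM analogue, with inhibition expressed as % of the nicotine response without analogue (≥3 independent experiments, each in duplicate). Compounds giving >40% inhibition had full concentration-response curves run to derive IC50 and Imax (4–6 independent experiments).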

Test [2] addresses Neuronal acetylcholine receptor subunit alpha-6 (Rattus norvegicus) (UniProt P43143). Description: Antagonist activity at alpha6 nAChR in rat striatum assessed as inhibition of nicotine-induced [3H]dopamine release relative to nicotine. In outline:
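[3H]DA release from superfused rat striatal slices was evoked by 10 μM nicotine and tested across a full analogue concentration range. IC50 and Imax were derived from the concentration-response curves, with inhibition relative to the nicotine response in the absence of analogue. 4–6 independent experiments.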

Test [3] shares this target. The test can be described thus: Antagonist activity at alpha6 nAChR in rat striatum assessed as inhibition of nicotine-induced [3H]dopamine release at 100 nM relative to control. In outline: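 Superfused rat striatal slices preloaded with [3H]DA. Nicotine-evoked [3H]DA release was elicited by 10 μM nicotine with 100 nM analogue present. Inhibition is expressed as a percentage of the nicotine response under control conditions without analogue. At least 3 independent experiments, each in duplicate.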

Chain of Neuronal acetylcholine receptor subunit alpha-6 (P43143 whole entry, the tested form may be a part): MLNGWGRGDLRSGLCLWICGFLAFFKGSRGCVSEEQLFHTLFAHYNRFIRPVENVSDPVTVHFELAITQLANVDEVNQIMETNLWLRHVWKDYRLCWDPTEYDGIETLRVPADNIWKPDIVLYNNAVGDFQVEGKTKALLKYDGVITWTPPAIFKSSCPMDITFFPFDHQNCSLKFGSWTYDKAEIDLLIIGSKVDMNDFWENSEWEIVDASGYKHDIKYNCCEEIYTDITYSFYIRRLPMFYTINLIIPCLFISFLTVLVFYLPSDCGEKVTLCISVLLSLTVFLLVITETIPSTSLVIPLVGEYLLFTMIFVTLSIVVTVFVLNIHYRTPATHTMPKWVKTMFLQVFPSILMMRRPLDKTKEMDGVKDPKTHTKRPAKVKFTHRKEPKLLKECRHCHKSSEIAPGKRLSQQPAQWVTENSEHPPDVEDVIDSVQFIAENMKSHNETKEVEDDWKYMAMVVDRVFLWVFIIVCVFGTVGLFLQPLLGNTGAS
Chain of Neuronal acetylcholine receptor subunit alpha-6 (Rattus norvegicus) (P43143 whole entry, the tested form may be a part): as above

The term IC50 denotes the concentration that gives 50% inhibition. For the compound `c1ccc2c(c1)CCN(CCCCCCCCCCN1CCc3ccccc3C1)C2`, in test [1], the IC50 was determined as 9.91 nM. Besides, in test [2], the Imax was found to be 74%.

As a reminder, the inhibition is the percentage by which the read-out fell short of the control. On to `CC1=CCCN(CCCCCCCCCCCCN2CCC=C(C)C2)C1`, for which the inhibition in test [3] stood at 50%. For the same compound, the IC50 in test [1] was 0.95 nM. The Imax in test [2] came out at 60%.

Turning to `OCCCC1=CCCN(CCCCCc2cc(CCCCCN3CCC=C(CCCO)C3)c(CCCCCN3CCC=C(CCCO)C3)cc2CCCCCN2CCC=C(CCCO)C2)C1`, the inhibition in test [3] is 40%. Moreover, the concentration for half-maximal inhibition (IC50) in test [1] was 30 nM. Besides, in test [2], the Imax came to 64%.

With `Cc1ccc[n+](CCCC#Cc2cc(C#CCCC[n+]3cccc(C)c3)cc(C#CCCC[n+]3cccc(C)c3)c2)c1`, the inhibition in test [3] worked out at 40%. Besides, in test [1], the IC50 is 0.2 nM. Further, the Imax in test [2] worked out at 67%.

Consider `c1ccc2c[n+](CCCCCc3cc(CCCCC[n+]4ccc5ccccc5c4)c(CCCCC[n+]4ccc5ccccc5c4)cc3CCCCC[n+]3ccc4ccccc4c3)ccc2c1`, for which the IC50 in test [1] turned out to be 56 nM. For the same compound, the Imax in test [2] is 52%.

On to `CC1=CCCN(CCCC#Cc2cc(C#CCCCN3CCC=C(C)C3)cc(C#CCCCN3CCC=C(C)C3)c2)C1`, for which the inhibition in test [3] was found to be 83%. The IC50 in test [1] came to 3.22 nM. Besides, the Imax in test [2] amounted to 67%.

On to `OCCCc1ccc[n+](CCCCCc2cc(CCCCC[n+]3cccc(CCCO)c3)c(CCCCC[n+]3cccc(CCCO)c3)cc2CCCCC[n+]2cccc(CCCO)c2)c1`, for which the inhibition in test [3] is 41%. In addition, in test [1], the IC50 was 3 nM. Also, the Imax in test [2] came to 63%.

In the case of `CC1=CCCN(CCCCCCCCCCN2CCC=C(C)C2)C1`, the inhibition in test [3] was 36%. Moreover, in test [1], the IC50 was 37.4 nM. In test [2], the Imax came to 65%.

Take `c1ccc2c[n+](CCCCCCCCCCCC[n+]3ccc4ccccc4c3)ccc2c1`: the IC50 in test [1] worked out at 40 nM. In addition, the Imax in test [2] stood at 53%.

Take `Cc1ccc[n+](CCCCCCCCCC[n+]2cccc(C)c2)c1`: in test [1], the IC50 was found to be 180 nM. The Imax in test [2] stood at 63%.

Regarding `c1ccc2c[n+](CCCCCc3cc(CCCCC[n+]4ccc5ccccc5c4)cc(CCCCC[n+]4ccc5ccccc5c4)c3)ccc2c1`, the inhibition in test [3] worked out at 28%.

Take `c1ccc2c(c1)CCN(CCCCCCCCCCCCN1CCc3ccccc3C1)C2`: the 50% inhibitory concentration (IC50) in test [1] was 8.59 nM. Also, the Imax in test [2] came out at 76%.

For `c1ccc2c(c1)CCN(CCCCCc1cc(CCCCCN3CCc4ccccc4C3)cc(CCCCCN3CCc4ccccc4C3)c1)C2`, the inhibition in test [3] was 58%. Moreover, in test [1], the half-inhibitory concentration (IC50) stood at 0.35 nM. For the same compound, the Imax in test [2] is 58%.

On to `C(#Cc1ccccc1C#CCCC[n+]1ccc2ccccc2c1)CCC[n+]1ccc2ccccc2c1`, for which the half-maximal inhibitory concentration (IC50) in test [1] was 63 nM. The Imax in test [2] was 59%.

Regarding `c1ccc2c[n+](CCCCCCCCCC[n+]3ccc4ccccc4c3)ccc2c1`, the IC50 in test [1] was 70 nM. Further, in test [2], the Imax is 95%.

`C(#Cc1ccccc1C#CCCCN1CCc2ccccc2C1)CCCN1CCc2ccccc2C1`: the inhibition in test [3] was found to be 18%.

For the compound `c1ccc2c(c1)CCN(CCCCCc1cc(CCCCCN3CCc4ccccc4C3)c(CCCCCN3CCc4ccccc4C3)cc1CCCCCN1CCc3ccccc3C1)C2`, the inhibition in test [3] came to 84%. Also, the 50% inhibitory concentration (IC50) in test [1] was 205 nM. Also, the Imax in test [2] turned out to be 64%.

In the case of `Cc1ccc[n+](CCCCCCCCCCCC[n+]2cccc(C)c2)c1`, the IC50 in test [1] turned out to be 2 nM. The Imax in test [2] worked out at 63%.
